Like-named read-outs stand apart in the source and are kept apart here. Blank lines part the entries; values can stand above or below the molecule they belong to.
Experiments:
[1] = type: physicochemical, rat
[2] = tested on: rat blood carboxylesterases; type: in vitro ADME; settings: up to 30 min
Summary of the method: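 Fresh rat blood (200 μL) mixed first with 400 μL methanol, then test compound added. Incubated at 23 °C for 0, 2, 5, 10, 15 and 30 min in triplicate, then centrifuged. Supernatants analysed by LC-MS/MS (Synergi Fusion-RP column, water/methanol ammonium formate–formic acid gradient) for the acid metabolite.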

[3] = Rat pharmacokinetic study of DZ2002; type: in vivo, Sprague-Dawley rats
Summary of the method: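 Sprague-Dawley rats (230–280 g), four groups of 3 male + 3 female. Single tail-vein bolus of 5 mg/kg (normal saline), or single gavage doses of 5, 10 or 25 mg/kg. Blood (~100 μL) drawn at 0, 5, 15, 30 min and 1, 2, 4, 6, 8, 11, 24 h into heparinized tubes holding 400 μL methanol with 500 nM internal standard, then centrifuged. Parent and acid metabolite measured by LC-MS/MS. Non-compartmental analysis; F from dose-normalized po/iv AUC0–∞, either parent alone or parent plus acid.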

[4] = after three cycles of freeze and thaw of −70 °C↔23 °C, 80 nM
[5] = after three cycles of freeze and thaw of −70 °C↔23 °C, 8000 nM
[6] = in rat blood at 23 °C for 4 h, 80 nM
[7] = in rat blood at 23 °C for 4 h, 8000 nM
[8] = in rat blood at −70 °C for 60 days, 80 nM
[9] = in rat blood at −70 °C for 60 days, 8000 nM
[10] = in supernatant of methanol-treated rat blood at 10 °C for 24 h, 80 nM
[11] = in supernatant of methanol-treated rat blood at 10 °C for 24 h, 8000 nM
[12] = both, Sprague-Dawley, rat, blood, po
[13] = female, Sprague-Dawley, rat, blood, iv, 5 mg/kg
[14] = female, Sprague-Dawley, rat, blood, po, 5 mg/kg
[15] = female, Sprague-Dawley, rat, blood, po, 10 mg/kg
[16] = female, Sprague-Dawley, rat, blood, po, 25 mg/kg
[17] = male, Sprague-Dawley, rat, blood, iv, 5 mg/kg
[18] = male, Sprague-Dawley, rat, blood, po, 5 mg/kg
[19] = male, Sprague-Dawley, rat, blood, po, 10 mg/kg
[20] = male, Sprague-Dawley, rat, blood, po, 25 mg/kg
[21] = rats, intravenous DZ2002 at 5 mg/kg

- Stability, response (%Control) ([1]; after three cycles of freeze and thaw of −70 °C↔23 °C, 500 nM): (98.4) %Control
- Stability, response (%Control) ([1]; in rat blood at 23 °C for 4 h, 500 nM): (108) %Control
- Stability, response (%Control) ([1]; in rat blood at −70 °C for 60 days, 500 nM): (104) %Control
- Stability, response (%Control) ([1]; in stock solutions at −70 °C for 6 months, internal standard (500 nM)): (97.9) %Control
- Stability, response (%Control) ([1]; in supernatant of methanol-treated rat blood at 10 °C for 24 h, 500 nM): (106) %Control
Molecule: 3-(6-amino-9H-purin-9-yl)-2,2-diethylpropanoic acid [Internal standard, reference compound]

Molecule: COC(=O)[C@@H](O)CCn1cnc2c(N)ncnc21 [DZ2002, Methyl (S)-4-(6-amino-9H-purin-9-yl)-2-hydroxybutanoate]
- Formation of DZA in methanol-treated rat blood spiked with DZ2002 ([2]; 400 μL methanol to 50–200 μL rat blood, 23 °C): undetected
- Stability of DZ2002 in rat blood ([2]; freshly collected rat blood, 1000 nM, 23 or 37 °C): quickly transformed into its acid metabolite DZA
- Stability, response (%Control) [1, 4]: (108) %Control
- Stability, response (%Control) [1, 5]: (102) %Control
- Stability, response (%Control) [1, 6]: (93.6) %Control
- Stability, response (%Control) [1, 7]: (102) %Control
- Stability, response (%Control) [1, 8]: (94.6) %Control
- Stability, response (%Control) [1, 9]: (92.4) %Control
- Stability, response (%Control) [1, 10]: (108) %Control
- Stability, response (%Control) [1, 11]: (108) %Control
- bioavailability [3, 12]: 90 to 159%
- half-life [3, 12]: 18 to 54 min
- F1 (oral bioavailability, from AUC of DZ2002) ([3]; female rat, oral DZ2002 at 5 mg/kg vs iv 5 mg/kg): 145 ± 27%
- F1 (oral bioavailability, from AUC of DZ2002) ([3]; female rat, oral DZ2002 at 10 mg/kg vs iv 5 mg/kg): 90 ± 27%
- F1 (oral bioavailability, from AUC of DZ2002) ([3]; female rat, oral DZ2002 at 25 mg/kg vs iv 5 mg/kg): 118 ± 41%
- AUC(0-inf) [3, 13]: 0.68 ± 0.396 µM·h
- AUC(0-t) [3, 13]: 0.66 ± 0.376 µM·h
- MRT [3, 13]: 9 ± 3.6 min
- Vd [3, 13]: 4.59 ± 0.96 L/kg
- clearance [3, 13]: 590 mL/min/kg
- concentration at 5 min [3, 13]: 3.03 ± 1.45 µM
- half-life [3, 13]: 9 ± 6.6 min
- AUC(0-inf) [3, 14]: 0.985 ± 0.184 µM·h
- AUC(0-t) [3, 14]: 0.963 ± 0.182 µM·h
- Cmax [3, 14]: 2.72 ± 0.418 µM
- MRT [3, 14]: 25.8 ± 6.6 min
- Tmax [3, 14]: 4.8 min
- half-life [3, 14]: 18.6 ± 7.2 min
- AUC(0-inf) [3, 15]: 1.23 ± 0.348 µM·h
- AUC(0-t) [3, 15]: 1.18 ± 0.366 µM·h
- Cmax [3, 15]: 2.13 ± 0.742 µM
- MRT [3, 15]: 44.4 ± 9.6 min
- Tmax [3, 15]: 8.4 ± 6 min
- half-life [3, 15]: 32.4 ± 10.8 min
- AUC(0-inf) [3, 16]: 4.02 ± 1.4 µM·h
- AUC(0-t) [3, 16]: 3.95 ± 1.43 µM·h
- Cmax [3, 16]: 8.49 ± 2.49 µM
- MRT [3, 16]: 40.2 ± 13.8 min
- Tmax [3, 16]: 4.8 min
- half-life [3, 16]: 42.6 ± 25.2 min
- F1 (oral bioavailability, from AUC of DZ2002) ([3]; male rat, oral DZ2002 at 5 mg/kg vs iv 5 mg/kg): 157 ± 18%
- F1 (oral bioavailability, from AUC of DZ2002) ([3]; male rat, oral DZ2002 at 10 mg/kg vs iv 5 mg/kg): 146 ± 20%
- F1 (oral bioavailability, from AUC of DZ2002) ([3]; male rat, oral DZ2002 at 25 mg/kg vs iv 5 mg/kg): 159 ± 48%
- AUC(0-inf) [3, 17]: 0.504 ± 0.146 µM·h
- AUC(0-t) [3, 17]: 0.495 ± 0.142 µM·h
- MRT [3, 17]: 6.6 ± 1.2 min
- Vd [3, 17]: 4.5 ± 1.22 L/kg
- clearance [3, 17]: 707 mL/min/kg
- concentration at 5 min [3, 17]: 2.46 ± 0.597 µM
- half-life [3, 17]: 4.8 ± 0.6 min
- AUC(0-inf) [3, 18]: 0.79 ± 0.092 µM·h
- AUC(0-t) [3, 18]: 0.729 ± 0.052 µM·h
- Cmax [3, 18]: 1.38 ± 0.457 µM
- MRT [3, 18]: 40.2 ± 19.2 min
- Tmax [3, 18]: 11.4 ± 6 min
- half-life [3, 18]: 27 ± 13.8 min
- AUC(0-inf) [3, 19]: 1.47 ± 0.199 µM·h
- AUC(0-t) [3, 19]: 1.41 ± 0.171 µM·h
- Cmax [3, 19]: 2.36 ± 1.1 µM
- MRT [3, 19]: 49.8 ± 14.4 min
- Tmax [3, 19]: 8.4 ± 6 min
- half-life [3, 19]: 40.8 ± 29.4 min
- AUC(0-inf) [3, 20]: 4 ± 1.21 µM·h
- AUC(0-t) [3, 20]: 3.85 ± 1.15 µM·h
- Cmax [3, 20]: 4.02 ± 0.898 µM
- MRT [3, 20]: 72 ± 22.2 min
- Tmax [3, 20]: 8.4 ± 6 min
- half-life [3, 20]: 55.8 ± 16.2 min
- Systemic clearance (CLtot,b) exceeding rat cardiac output (17.8 L/h/kg) [3, 21]: around 2 times
- Systemic clearance (CLtot,b) exceeding rat hepatic blood flow rate (3.31 L/h/kg) [3, 21]: around 13 times

- Stability, response (%Control) [1, 4]: (98.1) %Control
- Stability, response (%Control) [1, 5]: (89.5) %Control
- Stability, response (%Control) [1, 6]: (95.2) %Control
- Stability, response (%Control) [1, 7]: (97.5) %Control
- Stability, response (%Control) [1, 8]: (108) %Control
- Stability, response (%Control) [1, 9]: (112) %Control
- Stability, response (%Control) [1, 10]: (106) %Control
- Stability, response (%Control) [1, 11]: (109) %Control
- half-life [3, 12]: 78 to 306 min
- AUC(0-inf) [3, 13]: 4.8 ± 0.3 µM·h
- AUC(0-t) [3, 13]: 4.71 ± 0.34 µM·h
- MRT [3, 13]: 30.6 ± 1.8 min
- concentration at 5 min [3, 13]: 15.5 µM
- half-life [3, 13]: 73.2 ± 26.4 min
- AUC(0-inf) [3, 14]: 4.36 ± 0.701 µM·h
- AUC(0-t) [3, 14]: 4.27 ± 0.669 µM·h
- Cmax [3, 14]: 6.49 ± 1.04 µM
- MRT [3, 14]: 60.6 ± 5.4 min
- Tmax [3, 14]: 11.4 ± 6 min
- half-life [3, 14]: 124 ± 68.4 min
- AUC(0-inf) [3, 15]: 7.81 ± 0.846 µM·h
- AUC(0-t) [3, 15]: 7.6 ± 1.03 µM·h
- Cmax [3, 15]: 7.23 ± 1.98 µM
- MRT [3, 15]: 97.8 ± 44.4 min
- Tmax [3, 15]: 16.8 ± 12.6 min
- half-life [3, 15]: 233 ± 225 min
- AUC(0-inf) [3, 16]: 18.4 µM·h
- AUC(0-t) [3, 16]: 17.6 µM·h
- Cmax [3, 16]: 19.8 µM
- MRT [3, 16]: 177 ± 166 min
- Tmax [3, 16]: 11.4 ± 6 min
- half-life [3, 16]: 305 ± 218 min
- AUC(0-inf) [3, 17]: 5.03 ± 0.212 µM·h
- AUC(0-t) [3, 17]: 4.94 ± 0.226 µM·h
- MRT [3, 17]: 33.6 ± 16.8 min
- concentration at 5 min [3, 17]: 15.3 µM
- half-life [3, 17]: 96.6 ± 104 min
- AUC(0-inf) [3, 18]: 3.9 ± 0.501 µM·h
- AUC(0-t) [3, 18]: 3.77 ± 0.608 µM·h
- Cmax [3, 18]: 5.23 ± 2.59 µM
- MRT [3, 18]: 74.4 ± 40.8 min
- Tmax [3, 18]: 19.8 ± 8.4 min
- half-life [3, 18]: 79.8 ± 38.4 min
- AUC(0-inf) [3, 19]: 6.81 ± 0.223 µM·h
- AUC(0-t) [3, 19]: 6.71 ± 0.267 µM·h
- Cmax [3, 19]: 7.03 ± 1.05 µM
- MRT [3, 19]: 78.6 ± 11.4 min
- Tmax [3, 19]: 19.8 ± 8.4 min
- half-life [3, 19]: 87.6 ± 13.8 min
- AUC(0-inf) [3, 20]: 18.4 µM·h
- AUC(0-t) [3, 20]: 18.1 µM·h
- Cmax [3, 20]: 16 µM
- MRT [3, 20]: 96 ± 18.6 min
- Tmax [3, 20]: 25.2 ± 8.4 min
- half-life [3, 20]: 167 ± 82.8 min
Molecule: Nc1ncnc2c1ncn2CCC(O)C(=O)O (stereo not shown) [DZA, 4-(6-amino-9H-purin-9-yl)-2-hydroxybutyric acid]

From publication PMC6355468 (Journal of Pharmaceutical Analysis, 2018)
